The record followed here is ChEMBL document CHEMBL3822384, “2-(3-Methoxyphenyl)quinazoline Derivatives: A New Class of Direct Constitutive Androstane Receptor (CAR) Agonists” (J Med Chem, 2016).

Structures are written as SMILES.

Common to all, as to assay type: cell-based
For data set [1], the target named is T1, Nuclear receptor subfamily 1 group I member 3 (Homo sapiens, UniProt Q14994).
T1 sequence (Q14994 whole entry): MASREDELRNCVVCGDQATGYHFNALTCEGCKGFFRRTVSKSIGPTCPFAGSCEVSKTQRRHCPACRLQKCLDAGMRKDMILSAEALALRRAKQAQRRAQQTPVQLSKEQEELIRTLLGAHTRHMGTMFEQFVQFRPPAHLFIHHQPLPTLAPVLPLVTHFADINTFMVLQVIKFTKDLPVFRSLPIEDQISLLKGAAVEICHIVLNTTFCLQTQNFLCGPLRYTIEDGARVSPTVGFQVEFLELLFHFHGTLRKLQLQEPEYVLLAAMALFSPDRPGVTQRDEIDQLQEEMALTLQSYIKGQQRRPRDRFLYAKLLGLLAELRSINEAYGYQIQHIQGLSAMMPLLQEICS
The experiment in a line: Agonist activity at CAR expressed in human HepG2 cells at 1 to 20 uM after 48 hrs by p(ER6)3-luciferase reporter gene assay. The following applies: hepg2, 48 h. The method, boiled down: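 HepG2 cells transiently co-transfected with p(ER6)3-luc reporter, wild-type CAR expression vector and pRL-TK normalization plasmid; after 24 h stabilization, treated with compounds or vehicle (DMSO 0.1%, v/v) for 48 h. Firefly and Renilla luciferase read; fold change versus vehicle (set to 1), means ± SD of triplicates from a representative experiment.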
Background: A reporter such as luciferase makes a cellular process visible.

For the next data set, the system named is HepG2. The experiment in a line: Cytotoxicity against human HepG2 cells assessed as cell viability after 24 hrs by MTS assay. Conditions: hepg2, 24 h. A general note: Tetrazolium assays rely on reduction of a dye to a coloured formazan, in cell work by metabolically active cells; call rule not given here.
The target of data set [2] is T1, Nuclear receptor subfamily 1 group I member 3. The experiment in a line: Agonist activity at human CAR expressed in human HepG2 cells assessed as upregulation of CYP2B6 mRNA expression at 1 uM after 24 hrs by qRT-PCR method. The following applies: hepg2, 24 h.
The target in a further data set is T2, AHR (Homo sapiens, UniProt P35869).
T2 sequence (P35869 whole entry): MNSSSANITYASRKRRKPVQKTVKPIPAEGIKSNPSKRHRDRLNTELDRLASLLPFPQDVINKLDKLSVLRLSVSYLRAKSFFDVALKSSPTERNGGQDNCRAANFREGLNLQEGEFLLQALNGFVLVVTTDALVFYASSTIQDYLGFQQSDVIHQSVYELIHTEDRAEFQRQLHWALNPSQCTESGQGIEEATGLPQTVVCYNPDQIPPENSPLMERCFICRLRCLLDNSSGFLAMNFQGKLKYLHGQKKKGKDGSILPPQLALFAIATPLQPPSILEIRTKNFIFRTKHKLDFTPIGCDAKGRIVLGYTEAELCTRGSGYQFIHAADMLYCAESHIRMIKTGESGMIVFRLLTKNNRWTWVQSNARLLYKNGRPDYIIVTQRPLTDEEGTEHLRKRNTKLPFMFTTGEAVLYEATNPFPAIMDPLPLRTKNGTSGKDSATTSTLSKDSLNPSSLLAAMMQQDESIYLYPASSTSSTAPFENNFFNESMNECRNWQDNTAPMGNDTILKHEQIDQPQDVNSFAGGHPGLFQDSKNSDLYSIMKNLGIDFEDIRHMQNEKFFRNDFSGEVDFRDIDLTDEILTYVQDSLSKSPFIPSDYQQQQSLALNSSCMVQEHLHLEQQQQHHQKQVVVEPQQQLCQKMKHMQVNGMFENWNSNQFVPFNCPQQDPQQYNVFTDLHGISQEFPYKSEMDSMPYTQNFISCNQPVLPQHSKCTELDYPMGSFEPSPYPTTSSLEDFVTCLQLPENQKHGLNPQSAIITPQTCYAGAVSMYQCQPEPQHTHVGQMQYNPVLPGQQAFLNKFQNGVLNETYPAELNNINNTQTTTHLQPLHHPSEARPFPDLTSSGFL
The data set can be described thus: (§1) Agonist activity at AHR expressed in human HepG2 cells after 24 hrs by pXRE-luciferase reporter gene assay. The following applies: human, HepG2 cells expressing AHR; read-out: Imax.

For data set [3], the target named is T3, Aryl hydrocarbon receptor (Homo sapiens, UniProt P35869).
T3 sequence (P35869 whole entry): T2 sequence (P35869 whole entry)
Described as §1.

Turning to `Clc1ccc(-c2nc3sccn3c2/C=N/OCc2ccc(Cl)c(Cl)c2)cc1`, the results for the Activity result (in data set [1]; in the data set on HepG2; in data set [2]) were “Active”, “Non-toxic” and “Active”, respectively.

Regarding `COc1cccc(-c2nc(O)c3ccccc3n2)c1`, the result in data set [1] was Active.

For `Cc1ccc2cc3c(ccc4ccccc43)c3c2c1CC3` [3-METHYLCHOLANTHRENE], on AHR, the Emax at 24 h is 119%. In data set [3], this compound yielded an EC50 of 490 nM.

For `Clc1cc2c(cc1Cl)Oc1cc(Cl)c(Cl)cc1O2` [2,3,7,8-TETRACHLORODIBENZO-P-DIOXIN], on AHR, the Emax at 24 h is 59%.

By EC50 is commonly meant the midpoint of the concentration-response curve.
